# From PubChem
# NPY-Y2 antag = NPY-Y2 receptor antagonists, primary screen, cell-based; Neuropeptide Y receptor type 2 (Homo sapiens), P49146; NPY-Y2 expressing cells, antagonist mode; inhibition, % at 2.7 µM; hit rate 0.99% among 140,000; AID 793, 2007
# Target sequence (P49146 whole entry, looked up): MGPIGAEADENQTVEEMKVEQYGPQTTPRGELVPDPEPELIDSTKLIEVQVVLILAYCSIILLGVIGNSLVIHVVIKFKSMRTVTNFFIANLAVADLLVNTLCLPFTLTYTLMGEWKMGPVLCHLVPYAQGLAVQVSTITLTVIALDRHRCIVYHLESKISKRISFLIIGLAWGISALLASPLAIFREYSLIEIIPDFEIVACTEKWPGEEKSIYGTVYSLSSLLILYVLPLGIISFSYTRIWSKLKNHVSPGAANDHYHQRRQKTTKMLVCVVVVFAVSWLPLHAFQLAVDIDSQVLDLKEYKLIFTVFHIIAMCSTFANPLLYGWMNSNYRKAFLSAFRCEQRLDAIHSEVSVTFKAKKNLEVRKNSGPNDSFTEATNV
# NPY1 pot ag = NPY-Y1 receptor potentiators or agonists, primary screen, cell-based. Neuropeptide Y receptor type 1 (Homo sapiens), P25929. NPY-Y1 expressing cells, potentiator/agonist activation. activation, % at 3.6 µM. hit rate 0.37% among 220,000; in the data active = activation above about 33%, passing the limit was not always enough;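 note: cells stimulated with NPY at EC10 then isoproterenol at EC100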
# NPY-Y2 PAM-ag = NPY-Y2 potentiators or agonists, primary screen, cell-based. Neuropeptide Y receptor type 2 (Homo sapiens), P49146. cells expressing NPY-Y2, potentiator/agonist read-out. activation, % at 3.6 µM. hit rate 0.45% among 220,000; in the data active = activation above about 27%;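 note: cells stimulated with NPY near EC25 plus isoproterenol at EC100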
# NPY-Y1 antag = NPY-Y1 receptor antagonists, primary screen, cell-based | Neuropeptide Y receptor type 1 (Homo sapiens), P25929 | HEK293-CNG Y1 cells, membrane potential fluorescence; NPY at EC95, then isoproterenol | inhibition, % at 3.6 µM | hit rate 1% among 200,000 | AID 1040, 2008;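 active = inhibition above the campaign mean inhibition of all tested compounds plus 3 SD, cut at about 20% in these data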
#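 Material: Y1- and CNG-channel-expressing HEK293 cells / Probe or stimulus: NPY 25 nM then isoproterenol 1 µM plus Ro 20-1724 25 µM / Doses: 3.6 µM single dose, DMSO 0.4% / Schedule: compound incubation 1 h at room temperature, readout 45 min post-stimulation / Signal: membrane potential fluorescence / Benchmarks: isoproterenol-only wells as full block versus NPY-plus-isoproterenol wells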
# NPY-Y1 ant conf = NPY-Y1 receptor antagonists, retest of hits, confirmation, HEK293-CNG cells, membrane potential fluorescence, triplicate; shares compounds with NPY-Y1 antag; cAMP; NPY challenge against isoproterenol-raised cAMP; inhibition, % at 3.6 µM; AID 1254, 2008; hit rate 21% among 1,200; in the data active = inhibition above about 20%
# NPY-Y2 antag ct = NPY-Y2 receptor antagonists, selectivity check, confirmation, counter-screen for NPY-Y1 antagonist project, HEK293-CNG cells, membrane potential fluorescence, triplicate; shares compounds with NPY-Y1 antag; antagonism; cells given NPY, then isoproterenol; inhibition, % at 3.6 µM; hit rate 28% among 1,200
# Hits are given with their value; n = inactive; x = not tested or not shown. A selection: hits, their analogues and other compounds. The true share with any hit is near 1.8%. Cut-off read from the data, not from the text of the source, unless noted: active = inhibition above about 17%; inactive = the rest.
SMILES,NPY-Y2 antag,NPY1 pot ag,NPY-Y2 PAM-ag,NPY-Y1 antag,NPY-Y1 ant conf,NPY-Y2 antag ct
Cc1ccc(-c2noc(COc3ccccc3C)n2)cc1,n,n,n,22.3,n,n
COc1ccc(OC)c(C(c2nnnn2C2CCCC2)N2CCN(c3ccccc3F)CC2)c1 (stereo unspecified),n,n,n,21.9,n,n
CC(C)(C)NC(=O)c1oc2ccccc2c1COc1ccccc1,n,n,n,28,26,n
CCOc1ccc(CCN2CN(CC)CNC2=S)cc1OCC,x,n,n,n,x,x
Cn1c(=N)n(CC(O)c2ccco2)c2ccccc21 (stereo unspecified),n,n,n,n,x,x
COc1ccc(N=c2oc3cc(O)ccc3cc2C(=O)NCC2CCCO2)cc1 (stereo unspecified),n,n,n,33.2,n,n
COc1ccc(CNC(=O)C2(c3ccc(Cl)cc3)CC2)cc1,n,n,n,n,x,x
CCn1c2ccccc2c2cc(NC(=O)c3cc(OC)c(OC)c(OC)c3)ccc21,n,n,n,34.6,n,n
COc1ccc(F)cc1C(=O)C1CCCN(Cc2cccn2-c2ccccn2)C1 (stereo unspecified),x,n,n,34.7,23.2,20.5
Cc1ccc(OCCN2CCN(c3ncnc4sc(C)c(C)c34)CC2)cc1,n,n,n,n,x,x
CCN(Cc1ccccc1)C(=O)c1nn(-c2ccc(OC)cc2)c(=O)c2c1c1ccccc1n2C,x,n,n,38.2,42.5,23.6
Cc1ccc([N+](=O)[O-])c(OCCN2CCCCCC2)c1,n,n,n,n,x,x
Oc1ccc(NCc2cccc(OCc3ccc(F)cc3)c2)cc1,x,n,n,n,x,x
COc1ccc(/C=N/OC(=O)Nc2ccccc2OC)cc1,x,n,n,21.9,n,n
Cc1cc(C(=O)N/N=C/c2cccnc2)c(C)o1,n,n,n,n,x,x
N#C/C(=N\Nc1ccc([N+](=O)[O-])cc1)C(=N)N1CCOCC1,x,n,n,x,x,x
Cc1ccc(C)c(N2CCN(CCCNC(=O)Cn3cccc3C(=O)c3ccccc3C)CC2)c1,x,n,n,n,x,x
Cc1[nH][nH]c(=O)c1C(c1ccccc1[N+](=O)[O-])C(C#N)C#N (stereo unspecified),x,n,n,n,x,x
CCC(C)(C)n1nnnc1CN(Cc1ccco1)Cc1cc2cc3c(cc2[nH]c1=O)OCO3,n,n,n,n,x,x
CCCC(c1nnnn1Cc1ccco1)N1CCN(C2CCCC2)CC1 (stereo unspecified),n,n,n,21.6,n,n
Cc1ccccc1Nc1nc(N)c2ccccc2n1,x,n,n,n,x,x
COC(=O)[C@@]1(Cc2ccc(OC)cc2)[C@H]2c3cc(C(=O)N4CCCC4)n(Cc4ccc(OC)c(OC)c4)c3C[C@H]2CN1C(=O)c1ccccc1,n,n,n,n,x,x
Cc1ccc(SCCC(=O)OCn2nnc3ccccc3c2=O)cc1,x,n,n,23,n,n
O=C(NC(NC(=S)Nc1cccc(C(=O)O)c1)C(Cl)(Cl)Cl)OCc1ccccc1 (stereo unspecified),n,n,n,n,x,x
O=C1N(Cc2cccc(Cl)c2)C[C@@H]2C[C@@H](c3ccc4nonc4c3)N3CCC[C@@]123,x,n,n,24,n,n
SMILES,NPY-Y2 antag,NPY1 pot ag,NPY-Y2 PAM-ag,NPY-Y1 antag,NPY-Y1 ant conf,NPY-Y2 antag ct
CCC(C)(C)n1nnnc1CN(Cc1ccc(Cl)cc1)Cc1ccco1,n,n,n,24,n,n
CC(C)CC(C(=O)NC1CCCC1)N(Cc1cccs1)C(=O)c1snc(C(N)=O)c1N (stereo unspecified),n,n,n,21,n,n
Cc1ccc(NC(=S)NCCN(C2CCCCC2)C2CCCC2)cc1C,x,n,n,27.5,n,n
CC(=O)c1cc(CN2CCN(Cc3ccccc3)C(CCO)C2)cs1 (stereo unspecified),x,n,n,n,x,x
CCN(CC)S(=O)(=O)c1ccc(-c2nnc(SCc3nnc(-c4ccc(C)cc4)o3)o2)cc1,n,n,n,n,x,x
Cc1ccccc1CC1(CO)CCCN(C(=O)c2ccc(F)cc2)C1 (stereo unspecified),x,n,n,n,x,x
Cc1[nH]n(-c2ccccc2)c(=O)c1/C=N/O,n,n,n,58,n,n
O=C(NN=C1CCCCC1)c1ccccc1OCc1ccc(F)cc1,n,n,n,29.7,n,n
CCCCCCCC[n+]1cccc2c3ccccc3ccc21,x,n,n,51,43,26
CSCC[C@H](NC(=O)c1ccc(Cl)c([N+](=O)[O-])c1)c1nc2ccccc2[nH]1,n,n,n,n,x,x
Cc1ccc(C2C3=C(CC(C)(C)CC3=O)N=C3c4ccccc4C(=O)C32)cc1 (stereo unspecified),n,n,n,n,x,x
Cc1ccc(CN2CCN(CC(=O)N3CCc4ccccc4C3)C2=O)cc1,n,n,n,n,x,x
COc1ccc(C2NC(c3ccc(OC)cc3)C([N+](=O)[O-])C(C)(C)C2[N+](=O)[O-])cc1 (stereo unspecified),x,n,n,n,x,x
COc1ccc(/C=C/CN2CCC(CO)(Cc3ccccc3Cl)CC2)cc1,x,n,n,29.7,n,18.3
COc1cc2c(cc1OC)CN(C(=O)c1sc(-c3cnccn3)nc1C)CC2,x,n,n,x,x,x
CCCCn1c(=O)[nH]c(=O)c2c1ncn2Cc1ccco1,n,n,n,n,x,x
COc1ccc(-c2cc(C(F)(F)F)nc(N3CCN(C)CC3)n2)cc1,n,n,n,25,n,n
COc1ccc(Oc2c(-c3ccc(O)cc3O)n[nH]c2C)cc1,n,n,n,82.9,34.8,n
Cc1[nH][nH]c(=O)c1C=NCc1cccnc1,x,n,n,n,x,x
COc1ccc([N+](=O)[O-])cc1N(CC(O)CN(CC(C)C)CC(C)C)S(=O)(=O)c1ccccc1 (stereo unspecified),n,n,n,68.8,30.2,n
Cc1cccc(C2c3[nH]c4ccccc4c3CCN2Cc2cccn2-c2ncccn2)c1 (stereo unspecified),x,n,n,32,n,n
OC(COc1c(F)cc(Br)cc1F)CN1CCN(c2ccc(F)cc2)CC1 (stereo unspecified),n,n,n,20,n,n
COC(/C=C/Nc1ccc(OC)cc1)=C(C#N)C#N,n,n,n,40,n,n
COc1ccc(OCC(=O)N/N=C/C=C/c2ccccc2)cc1,n,n,n,23,n,n
O=C1NCCN(Cc2ccc(Cl)c(F)c2)C1CC(=O)N1CCc2ccccc2C1 (stereo unspecified),x,n,n,n,x,x
SMILES,NPY-Y2 antag,NPY1 pot ag,NPY-Y2 PAM-ag,NPY-Y1 antag,NPY-Y1 ant conf,NPY-Y2 antag ct
Clc1ccc(CNc2nc(CN3CCOCC3)nc3scc(-c4ccccc4)c23)cc1,n,n,n,22,22,18
COc1cccc(NC(=O)c2cc(-c3ccncc3)nc3c(C)cc(C)cc23)c1,x,n,n,22.2,28.3,29.3
COC(=O)CN(c1ccc(F)cc1)S(=O)(=O)c1ccc2c(c1)OCCO2,n,n,n,n,x,x
S=c1nc[nH]c2c1[nH]c1ccc(Cl)cc12,x,n,n,x,x,x
O=C(OCN1C(=O)c2ccccc2C1=O)c1ccc2c(=O)n3c(nc2c1)CCC3,n,n,n,n,x,x
CCOc1ccc(-n2c(-c3ccccc3)c[n+]3c2CCCCC3)cc1,n,n,n,24,n,17
Cc1cc(Br)ccc1OCCCCNC(C)(C)C,n,n,n,n,x,x
